Laboratory results from ChEMBL document CHEMBL4808210, “Mapping Chromone-3-Phenylcarboxamide Pharmacophore: Quid Est Veritas?” (J Med Chem, 2021).
Values belong to the molecule of their own block, whether it stands above or below them. Calls of active or inactive are those of the source. The calls are words filed in the database; no cut-off is given here.

What was measured:
Homo sapiens = organism: Homo sapiens; experiment: Selectivity index, ratio of IC50 for recombinant human MAO-A expressed in baculovirus infected BTI-TN- 5B1-4 insect cells to IC50 for recombinant human MAO-B expressed in baculovirus infected BTI-TN- 5B1-4 insect cells using kynuramine as substrate preincubated for 10 mins in presence of substrate followed by enzyme addition and measured every minute for 30 mins by spectrophotometry analysis
How it was run: (§1)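 Recombinant hMAO-A and hMAO-B were assayed with kynuramine as substrate. Percent inhibition was taken at 10 μM, the highest concentration tested. Where the hMAO-A IC₅₀ was not reached, it was taken as 10 μM.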

MAO-A = molecular target: T1, MAO-A (Homo sapiens, UniProt P21397); experiment: (§2) Inhibition of recombinant human MAO-A expressed in baculovirus infected BTI-TN- 5B1-4 insect cells at 10 uM using kynuramine as substrate preincubated for 10 mins in presence of substrate followed by enzyme addition and measured every minute for 30 mins by spectrophotometry analysis relative to control; conditions: probe kynuramine, time 40 min; how it was run: as §1
T1 sequence (P21397 whole entry): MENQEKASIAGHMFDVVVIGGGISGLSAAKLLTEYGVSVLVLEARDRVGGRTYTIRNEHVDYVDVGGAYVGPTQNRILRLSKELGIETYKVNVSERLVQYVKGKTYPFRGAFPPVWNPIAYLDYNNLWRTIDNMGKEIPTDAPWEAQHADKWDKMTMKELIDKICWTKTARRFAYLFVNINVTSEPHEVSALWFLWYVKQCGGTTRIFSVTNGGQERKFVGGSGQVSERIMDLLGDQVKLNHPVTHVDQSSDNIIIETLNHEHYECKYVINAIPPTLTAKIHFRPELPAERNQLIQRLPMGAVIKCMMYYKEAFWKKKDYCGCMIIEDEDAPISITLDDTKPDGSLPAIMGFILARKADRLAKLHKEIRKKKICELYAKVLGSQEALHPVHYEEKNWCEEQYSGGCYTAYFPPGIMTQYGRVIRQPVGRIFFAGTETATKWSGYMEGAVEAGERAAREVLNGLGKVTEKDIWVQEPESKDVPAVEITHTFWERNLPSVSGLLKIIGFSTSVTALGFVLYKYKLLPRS

Caco-2 [1] = experiment: Cytotoxicity against human Caco-2 cells assessed as effect on cell viability at 1 to 10 uM measured after 24 hrs by MTT assay; assay type: cell-based; conditions: caco-2, 24 h, dose 1-10 µM
How it was run: (§3)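 Caco-2 cells, and SH-SY5Y cells first differentiated toward a dopaminergic-like phenotype, were treated for 24 h with compounds at 1 and 10 μM. Metabolic activity was read as MTT reduction to formazan, relative to untreated cells. Mean ± SEM of at least three independent experiments, each in triplicate.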

SH-SY5Y [2] = experiment: Cytotoxicity against human SH-SY5Y cells assessed as effect on NR uptake at 1 to 10 uM measured after 24 hrs by neutral red uptake assay; assay type: cell-based; conditions: dose 1-10 µM
How it was run: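 Differentiated SH-SY5Y cells were exposed to compounds at 1 and 10 μM for 24 h. Lysosomal activity was read as neutral red dye uptake and compared with untreated cells. Mean ± SEM of at least three independent experiments run in triplicate.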

[3] = molecular target: T2, Amine oxidase [flavin-containing] B (Homo sapiens, UniProt P27338); experiment: Inhibition of recombinant human MAO-B expressed in baculovirus infected BTI-TN- 5B1-4 insect cells using kynuramine as substrate preincubated for 10 mins in presence of substrate followed by enzyme addition and measured every minute for 30 mins by spectrophotometry analysis; assay type: cell-based
T2 sequence (P27338 whole entry): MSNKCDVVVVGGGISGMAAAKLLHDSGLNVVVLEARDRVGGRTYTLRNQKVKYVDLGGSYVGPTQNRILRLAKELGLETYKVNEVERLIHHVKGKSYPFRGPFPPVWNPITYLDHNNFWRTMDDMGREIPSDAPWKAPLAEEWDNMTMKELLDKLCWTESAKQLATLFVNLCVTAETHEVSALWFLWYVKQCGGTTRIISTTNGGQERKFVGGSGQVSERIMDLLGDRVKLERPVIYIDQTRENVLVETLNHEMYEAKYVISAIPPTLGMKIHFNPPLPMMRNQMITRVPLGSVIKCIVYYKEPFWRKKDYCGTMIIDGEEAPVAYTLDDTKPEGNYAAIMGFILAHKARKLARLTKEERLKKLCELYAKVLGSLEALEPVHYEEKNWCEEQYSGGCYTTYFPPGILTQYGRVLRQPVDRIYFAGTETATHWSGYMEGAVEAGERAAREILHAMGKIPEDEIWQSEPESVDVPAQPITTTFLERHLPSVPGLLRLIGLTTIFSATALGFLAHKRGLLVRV

[4] = molecular target: T2, Amine oxidase [flavin-containing] B; experiment: Time dependent inhibition of recombinant human MAO-B expressed in baculovirus infected BTI-TN- 5B1-4 insect cells assessed as increase in enzyme activity at IC80 measured after 120 mins; conditions: bti-tn-5b1-4, 2 h
SH-SY5Y [5] = experiment: Cytotoxicity against human SH-SY5Y cells assessed as reduction in cell viability at 10 uM measured after 24 hrs by MTT assay relative to control; assay type: cell-based; how it was run: as §3
SH-SY5Y [6] = experiment: Cytotoxicity against human SH-SY5Y cells assessed as reduction in cell viability at 1 uM measured after 24 hrs by MTT assay relative to control; assay type: cell-based; how it was run: as §3
Caco-2 [7] = experiment: Cytotoxicity against human Caco-2 cells assessed as reduction in cell viability at 10 uM measured after 24 hrs by MTT assay relative to control; assay type: cell-based; conditions: caco-2, 24 h; how it was run: as §3
[8] = molecular target: T2, Amine oxidase [flavin-containing] B; experiment: as §2, with “MAO-B” for “MAO-A”; conditions: BTI-TN-5B1-4, human, 0.5 h, time 40 min; how it was run: as §1
HEK293 [9] = experiment: Cytotoxicity against HEK293 cells at 10 uM incubated for 24 to 48 hrs by Celltiter-Glo assay relative to control; assay type: cell-based; conditions: human, hek293, 10 µM, time 24-48 hrs
How it was run: (§4)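 Cells (HEK-293, HUVEC, MCF-7) exposed to test compounds at 10 μM for 24 h; cytotoxicity read in triplicate with a luminescence kit measuring intracellular ATP levels.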

SH-SY5Y [10] = experiment: Protection against iron(III)-induced damage in human SH-SY5Y cells assessed as increase in lysosomal activity at 1 to 10 uM pretreated for 30 mins followed by iron(III) treatment at 1500 uM after 24 hrs by NR uptake assay; assay type: functional, cell-based; conditions: dose 1-10 µM, time 24.5 hrs
How it was run: (§5)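 Differentiated SH-SY5Y cells were pretreated with compounds at 1 or 10 μM for 30 min, then exposed to iron(III) at 1000 or 1500 μM for 24 h. Viability was read by neutral red uptake. Mean ± SD of three independent experiments, two-way ANOVA.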

HEK293 [11] = experiment: Cytotoxicity against HEK293 cells incubated for 24 to 48 hrs by Celltiter-Glo assay; assay type: cell-based, Homo sapiens
MCF7 [12] = experiment: Cytotoxicity against human MCF7 cells at 10 uM incubated for 24 to 48 hrs by Celltiter-Glo assay relative to control; assay type: cell-based; conditions: mcf7, 10 µM, time 24-48 hrs; how it was run: as §4
[13] = molecular target: ATP-dependent translocase ABCB1 (Homo sapiens, UniProt P08183); experiment: Modulation of P-gp-mediated Rhodamine-123 efflux in human Caco-2 cells assessed as Rhodamine-123 accumulation at 10 uM pretreated for 30 mins in presence or absence of Zos followed by Rho-123 addition and measured after 90 mins by fluorescence spectroscopy; assay type: cell-based; conditions: caco-2, 2 h, time 120 min
ATP-dependent translocase ABCB1, sequence (P08183 whole entry): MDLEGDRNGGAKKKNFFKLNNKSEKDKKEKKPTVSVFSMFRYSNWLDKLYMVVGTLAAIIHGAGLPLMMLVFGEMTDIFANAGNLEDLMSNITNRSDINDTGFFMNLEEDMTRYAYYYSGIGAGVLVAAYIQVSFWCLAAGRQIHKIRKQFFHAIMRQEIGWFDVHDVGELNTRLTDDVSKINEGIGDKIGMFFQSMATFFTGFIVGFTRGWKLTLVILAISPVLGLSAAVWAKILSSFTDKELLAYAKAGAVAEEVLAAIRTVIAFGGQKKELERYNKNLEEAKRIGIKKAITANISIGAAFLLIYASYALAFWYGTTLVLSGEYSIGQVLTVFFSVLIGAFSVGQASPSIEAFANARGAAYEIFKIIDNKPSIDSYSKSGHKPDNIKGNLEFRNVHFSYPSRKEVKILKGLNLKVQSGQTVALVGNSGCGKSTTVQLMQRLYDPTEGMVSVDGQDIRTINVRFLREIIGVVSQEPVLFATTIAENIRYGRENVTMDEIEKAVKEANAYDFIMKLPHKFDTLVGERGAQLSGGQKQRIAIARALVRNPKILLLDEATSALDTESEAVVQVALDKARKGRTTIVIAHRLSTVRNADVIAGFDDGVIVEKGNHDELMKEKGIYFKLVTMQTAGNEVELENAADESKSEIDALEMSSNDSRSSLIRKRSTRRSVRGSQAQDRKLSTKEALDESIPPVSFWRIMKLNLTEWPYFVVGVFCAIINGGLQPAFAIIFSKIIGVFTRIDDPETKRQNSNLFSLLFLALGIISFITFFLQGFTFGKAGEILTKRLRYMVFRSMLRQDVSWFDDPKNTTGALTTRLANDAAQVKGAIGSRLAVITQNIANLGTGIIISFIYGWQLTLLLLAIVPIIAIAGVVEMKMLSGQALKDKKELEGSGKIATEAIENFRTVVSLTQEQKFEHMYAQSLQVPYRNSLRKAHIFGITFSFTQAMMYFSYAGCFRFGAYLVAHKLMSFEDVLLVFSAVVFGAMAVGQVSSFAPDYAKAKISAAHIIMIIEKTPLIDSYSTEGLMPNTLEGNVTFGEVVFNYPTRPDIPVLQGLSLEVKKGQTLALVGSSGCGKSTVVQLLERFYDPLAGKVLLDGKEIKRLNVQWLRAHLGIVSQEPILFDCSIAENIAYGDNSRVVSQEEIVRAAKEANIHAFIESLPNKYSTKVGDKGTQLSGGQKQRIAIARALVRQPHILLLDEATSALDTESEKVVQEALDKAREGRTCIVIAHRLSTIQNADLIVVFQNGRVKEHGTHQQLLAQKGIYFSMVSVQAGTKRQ
How it was run: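 Caco-2 cells were exposed to compounds at 10 μM during incubation with the P-gp substrate rhodamine 123 (5 μM). Zosuquidar served as the specific P-gp inhibitor. Cellular rhodamine 123 was read by fluorescence spectroscopy. Mean ± SEM of at least three independent experiments in triplicate.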

HUVEC [14] = experiment: Cytotoxicity against HUVEC cells incubated for 24 to 48 hrs by Celltiter-Glo assay; assay type: cell-based, Homo sapiens
SH-SY5Y [15] = experiment: Protection against iron(III)-induced damage in human SH-SY5Y cells assessed as increase in lysosomal activity at 1 to 10 uM pretreated for 30 mins followed by iron(III) treatment at 1000 uM after 24 hrs by NR uptake assay; assay type: functional, cell-based; conditions: dose 1-10 µM, time 24.5 hrs; how it was run: as §5
MCF7 [16] = experiment: Cytotoxicity against human MCF7 cells incubated for 24 to 48 hrs by Celltiter-Glo assay; assay type: cell-based
hERG = hERG (Homo sapiens, UniProt Q12809); experiment: Inhibition of human ERG at 10 uM incubated for 2 hrs by fluorescence polarization assay relative to control
hERG, sequence (Q12809 whole entry): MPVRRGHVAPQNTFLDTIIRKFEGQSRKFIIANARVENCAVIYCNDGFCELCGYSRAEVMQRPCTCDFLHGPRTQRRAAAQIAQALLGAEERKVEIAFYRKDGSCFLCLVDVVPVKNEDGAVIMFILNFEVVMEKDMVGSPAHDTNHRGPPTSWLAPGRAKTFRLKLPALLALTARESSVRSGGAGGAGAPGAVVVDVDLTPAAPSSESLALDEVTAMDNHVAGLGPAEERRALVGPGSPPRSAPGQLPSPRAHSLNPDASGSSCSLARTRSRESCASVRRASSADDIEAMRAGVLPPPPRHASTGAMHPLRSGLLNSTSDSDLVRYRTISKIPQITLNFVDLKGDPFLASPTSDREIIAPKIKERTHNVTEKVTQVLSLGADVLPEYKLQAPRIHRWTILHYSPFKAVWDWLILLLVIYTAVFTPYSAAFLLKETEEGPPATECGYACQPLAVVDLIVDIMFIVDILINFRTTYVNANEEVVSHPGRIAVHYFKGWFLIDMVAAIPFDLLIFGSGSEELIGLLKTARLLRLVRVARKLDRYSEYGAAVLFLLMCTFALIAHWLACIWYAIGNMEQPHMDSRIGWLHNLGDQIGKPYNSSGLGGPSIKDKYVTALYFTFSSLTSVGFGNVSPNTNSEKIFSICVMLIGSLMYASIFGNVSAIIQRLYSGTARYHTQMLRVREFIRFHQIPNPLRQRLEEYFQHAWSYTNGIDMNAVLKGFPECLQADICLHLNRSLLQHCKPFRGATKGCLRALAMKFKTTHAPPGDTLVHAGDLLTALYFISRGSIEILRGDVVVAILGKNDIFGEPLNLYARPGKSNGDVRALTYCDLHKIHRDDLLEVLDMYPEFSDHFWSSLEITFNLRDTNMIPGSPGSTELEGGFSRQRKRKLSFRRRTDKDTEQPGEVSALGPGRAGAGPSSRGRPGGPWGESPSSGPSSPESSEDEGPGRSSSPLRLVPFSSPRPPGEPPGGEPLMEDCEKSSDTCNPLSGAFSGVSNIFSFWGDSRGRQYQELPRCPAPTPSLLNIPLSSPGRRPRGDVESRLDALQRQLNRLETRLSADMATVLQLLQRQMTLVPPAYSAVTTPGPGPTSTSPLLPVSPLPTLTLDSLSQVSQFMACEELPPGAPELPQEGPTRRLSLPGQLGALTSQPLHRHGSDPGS
How it was run: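 hERG binding was measured by fluorescence polarization, using a homogenized membrane preparation containing hERG plus a fluorescent tracer. A drop in FP signal from tracer displacement was read as inhibition. Compounds were tested at 10 μM.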

HUVEC [17] = experiment: Cytotoxicity against HUVEC cells at 10 uM incubated for 24 to 48 hrs by Celltiter-Glo assay relative to control; assay type: cell-based; conditions: human, time 24-48 hrs; how it was run: as §4
[18] = molecular target: T3, Amine oxidase [flavin-containing] A (Homo sapiens, UniProt P21397); experiment: Inhibition of recombinant human MAO-A expressed in baculovirus infected BTI-TN- 5B1-4 insect cells using kynuramine as substrate preincubated for 10 mins in presence of substrate followed by enzyme addition and measured every minute for 30 mins by spectrophotometry analysis; how it was run: as §1
T3 sequence (P21397 whole entry): T1 sequence (P21397 whole entry)

[19] = Solubility of the compound in phosphate buffer at > 10 uM; assay type: physicochemical

SMILES: O=C(Nc1ccc(Cl)c(Cl)c1)C1COc2ccccc2C1 (configuration not stated)
- Ratio IC50 (Homo sapiens): > 127
- inhibition at 0.5 h, 10 µM (MAO-A): 16.4%
- Activity (Caco-2 [1]): Non-Toxic
- Activity (SH-SY5Y [2]): Non-Toxic
- IC50 [3]: 0.0788 µM

SMILES: O=C(Nc1cccc(Cl)c1)C1COc2ccccc2C1 (configuration not stated)
- Ratio IC50 (Homo sapiens): > 10.4
- inhibition at 0.5 h, 10 µM (MAO-A): 10.9%
- IC50 [3]: 0.957 µM

SMILES: C[C@H](NCc1ccc(OCc2cccc(F)c2)cc1)C(N)=O [SAFINAMIDE]
- inhibition at 0.5 h, 10 µM (MAO-A): 30.5%
- TDI [4]: Active

SMILES: Cc1ccc(NC(=O)c2cc3ccccc3n(C)c2=O)cc1C
- inhibition at 0.5 h, 10 µM (MAO-A): 7.65%
- inhibition at 10 µM [8]: 21%

SMILES: O=C(Nc1ccc(Cl)c(Cl)c1)C1=Cc2ccccc2OC1
- Activity (HEK293 [9]): < 10%
- Activity (SH-SY5Y [10]): inactive
- Ratio IC50 (Homo sapiens): 1300
- Activity (Caco-2 [1]): Non-Toxic
- IC50 (HEK293 [11]): Not Active
- Activity (MCF7 [12]): < 10%
- Activity [13]: Not Active
- Activity (SH-SY5Y [2]): Non-Toxic
- IC50 (HUVEC [14]; Homo sapiens, HUVEC, read-out: IC50): 8.4 µM
- IC50 [3]: 0.00316 µM
- Activity (SH-SY5Y [15]): inactive
- IC50 [18]: 4.13 µM
- IC50 (MCF7 [16]): Not Active
- inhibition at 2 h, 10 µM (hERG): < 10%
- Activity (HUVEC [17]): 64.4%

SMILES: O=C(Nc1cccc(Cl)c1)C1=Cc2ccccc2OC1
- Ratio IC50 (Homo sapiens): 444
- Activity (Caco-2 [7]): 88.3%
- Activity (SH-SY5Y [2]): Non-Toxic
- IC50 [3]: 0.0264 µM
- IC50 [18]: 11.7 µM

SMILES: Cc1ccc(NC(=O)c2coc3ccccc3c2=O)cc1C
- Activity (HEK293 [9]): < 10%
- Activity (SH-SY5Y [5]): < 85%
- Activity (SH-SY5Y [10]): inactive
- Activity (Caco-2 [1]): Non-Toxic
- IC50 (HEK293 [11]): Not Active
- Activity (MCF7 [12]): < 10%
- Activity [13]: Not Active
- Activity (SH-SY5Y [2]): Non-Toxic
- IC50 (HUVEC [14]; huvec): Not Active
- Activity (SH-SY5Y [15]): inactive
- IC50 (MCF7 [16]): Not Active
- inhibition at 2 h, 10 µM (hERG): < 10%
- Activity (HUVEC [17]): < 10%

Further lines, with some results ahead:

- inhibition at 0.5 h, 10 µM (MAO-A): 13.5%
- IC50 [3]: 0.0102 µM
SMILES: O=C(Nc1cccc(Cl)c1)c1cc2ccccc2oc1=O
- Activity (SH-SY5Y [5]): 71.8%
- Ratio IC50 (Homo sapiens): > 985
- Activity (SH-SY5Y [6]): 79.5%
- Activity (Caco-2 [7]): 93.5%
- Activity (SH-SY5Y [2]): Non-Toxic

- Activity [13]: Not Active
SMILES: O=C(Nc1cccc(Cl)c1)c1coc2ccccc2c1=O
- Activity (HEK293 [9]): < 10%
- Activity (SH-SY5Y [5]): < 85%
- Activity (SH-SY5Y [10]): inactive
- Activity (Caco-2 [1]): Non-Toxic
- IC50 (HEK293 [11]): Not Active
- Activity (MCF7 [12]): < 10%
- Activity (SH-SY5Y [2]): Non-Toxic
- IC50 (HUVEC [14]; huvec): Not Active
- Activity (SH-SY5Y [15]): inactive
- IC50 (MCF7 [16]): Not Active
- inhibition at 2 h, 10 µM (hERG): < 10%
- Activity (HUVEC [17]): < 10%

- solubility [19]: Insoluble
SMILES: O=C(Nc1ccc(Cl)c(Cl)c1)c1cc2ccccc2oc1=O

- solubility [19]: Insoluble
SMILES: COc1ccc(NC(=O)c2cc3ccccc3oc2=O)cc1OC
